Most compounds without a hit are left out; they make up all but 2.1% or so of the library.
STAT3 act = increases IL-6 driven STAT3 reporter signal; U3A cells, IL-6 STAT3-luciferase reporter, luminescence; 100% = signal with IL-6 EC80 alone; activation (% of control), % at 5.6 µM; 0.91% of 190,000 active;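 active = activation above the screen-wide mean of compound activation plus 3 SD, cut at about 130% in these data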
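Material: STAT3-luciferase reporter U3A cells. Controls: IL-6-treated wells, 100% activation. Read-out: % activation versus median of IL-6-stimulated wells. Probe or stimulus: IL-6 stimulus at 33 ng/mL final. Timing: compound 1 h, then IL-6 6 h at 37 °C. Signal: reporter luminescence signal.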
TNF necrop inh = TNF-alpha cell death inhibition in Jurkat FADD-/- cells | Jurkat FADD-/- TNF necroptosis rescue, ATP luminescence, 24 h; 0 = TNF only, 100 = no-TNF cells | activation (protection from cell death), % at 10 µM | 0.068% of 220,000 active | AID 463075;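 active = activation, meaning protection from cell death, of at least 50% relative to plate controls; inactive = activation below 50%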;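 note: necroptosis triggered by 40 ng/mL TNF-alpha added together with compound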
STAT1 inh-1 = STAT1 signaling inhibition. inhibition, % at 5.5 µM. 0.35% of 200,000 active. NIH 3T3 STAT1-luciferase reporter, IFN-gamma, luminescence;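 active = inhibition above a set limit, the mean inhibition across all tested compounds plus 3 SD, cut at about 34% in these data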
L929 necroptosis = blocks zVAD induced death of L929 cells. 0.38% of 220,000 active. viability rescue, % at 10 µM. L929 zVAD necroptosis rescue, ATP luminescence, 24 h; with zVAD 60 µM;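 active = activation, scaled between plate controls, above about 75%, limit read from the data; inactive = activation under that limit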
STAT3 blocker = STAT3 signaling inhibition; U3A cells, IL-6 STAT3-luciferase reporter, luminescence; host cell line lacks STAT1; 0.89% of 190,000 active; AID 862; inhibition, % at 5.5 µM;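 active = inhibition above the mean inhibition across all screened compounds plus 3 SD, cut at about 44% in these data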
STAT1 inh-2 = STAT1 inhibition, confirmation assay | shares compounds with STAT1 inh-1 | NIH 3T3 STAT1-luciferase reporter, IFN-gamma, luminescence | inhibition, % at 5.5 µM | 55% of 200 active | AID 1263;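 active = triplicate mean inhibition exceeding the hit cutoff computed for the primary STAT1 screen, cut at about 35% in these data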
NFkB inh STAT1ct = inhibits NF-kappaB, counter-screen to STAT1 inhibitors; shares compounds with STAT1 inh-1; HEK293T NF-kB luciferase reporter, TNF-alpha induced, luminescence; inhibition, % at 5.7 µM; 30% of 200 active; AID 1303;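 active = inhibition above the mean of solvent-only control wells plus 3 SD of those wells, cut at about 15% in these data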
STAT3 inh 2 = counter-screen for STAT1 inhibitors: STAT3 inhibition | shares compounds with STAT1 inh-1 | U3A cells, IL-6 STAT3 luciferase reporter, luminescence; cells lacking STAT1 | inhibition, % at 5.7 µM | 20% of 200 active | AID 1310;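 active = inhibition above the mean of solvent-only control wells plus 3 SD, set per campaign, cut at about 25% in these data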
A number is an active result.

Results for COc1ccccc1-c1cc(C(F)(F)F)nc(S(=O)(=O)CCCC(=O)NC(C)C)n1 ?
STAT3 act: inactive; TNF necrop inh: inactive; STAT1 inh-1: inactive; L929 necroptosis: inactive; STAT3 blocker: inactive

What do the screens show for `O=[N+]([O-])c1cccc(/C=N/N2CCN(c3ccccn3)CC2)c1`?
STAT3 act: inactive; TNF necrop inh: inactive; STAT1 inh-1: inactive; L929 necroptosis: inactive; STAT3 blocker: inactive

How did CCCn1nnc(NC(=O)COc2ccccc2Cl)n1 do in these assays?
STAT3 act: inactive; TNF necrop inh: inactive; STAT1 inh-1: inactive; L929 necroptosis: inactive; STAT3 blocker: inactive

What do the screens show for `CCOC(=O)c1c(C)sc2c1N(C(=O)CCl)c1cc(Cl)ccc1S2`?
STAT3 act: inactive; TNF necrop inh: inactive; STAT1 inh-1: 36.1; L929 necroptosis: inactive; STAT3 blocker: inactive; STAT1 inh-2: 40.1; NFkB inh STAT1ct: 30.3; STAT3 inh 2: inactive

Results for COc1cccc(C(=O)Nc2ccc(NC(=O)C(C)C)nc2)c1 ?
STAT3 act: inactive; TNF necrop inh: inactive; STAT1 inh-1: inactive; L929 necroptosis: inactive; STAT3 blocker: inactive

Results for O=C(c1ccc(Cn2c(=S)[nH]c3ccccc3c2=O)cc1)N1CCN(c2ccccn2)CC1 ?
STAT3 act: inactive; TNF necrop inh: inactive; STAT1 inh-1: 44.3; L929 necroptosis: inactive; STAT3 blocker: inactive; STAT1 inh-2: 35.3; NFkB inh STAT1ct: inactive; STAT3 inh 2: 27.2

How did COc1ccc(N/C(=C(/C(Cl)=C(Cl)Cl)[N+](=O)[O-])n2nnc3ccccc32)cc1 do in these assays?
STAT3 act: inactive; TNF necrop inh: inactive; STAT1 inh-1: inactive; L929 necroptosis: inactive; STAT3 blocker: inactive

How did Cn1c(=O)n(C)c2cc([N+](=O)[O-])c(N3CCN(S(=O)(=O)c4ccccc4)CC3)cc21 do in these assays?
STAT3 act: inactive; TNF necrop inh: inactive; STAT1 inh-1: inactive; L929 necroptosis: inactive; STAT3 blocker: inactive

Results for CCOC(=O)N1CCN(C(=O)c2ccc3c(=O)n(-c4cc(OC)ccc4OC)c(=S)[nH]c3c2)CC1 ?
STAT3 act: inactive; TNF necrop inh: inactive; STAT1 inh-1: 48.1; L929 necroptosis: inactive; STAT3 blocker: inactive; STAT1 inh-2: inactive; NFkB inh STAT1ct: inactive; STAT3 inh 2: inactive

Results for Nc1ccccc1SCc1cn2ccccc2n1 ?
STAT3 act: inactive; TNF necrop inh: inactive; STAT1 inh-1: inactive; STAT3 blocker: inactive

What do the screens show for `CCOC(=O)N1CCN(C(=O)c2ccc(Cn3c(=S)[nH]c4cc5c(cc4c3=O)OCO5)cc2)CC1`?
STAT3 act: inactive; TNF necrop inh: inactive; STAT1 inh-1: 63.8; L929 necroptosis: inactive; STAT3 blocker: inactive; STAT1 inh-2: 59.4; NFkB inh STAT1ct: 25.9; STAT3 inh 2: 25.9

How did CCOC(=O)c1cccc(Nc2ncnc3ccccc23)c1 do in these assays?
STAT3 act: inactive; TNF necrop inh: inactive; STAT1 inh-1: inactive; L929 necroptosis: inactive; STAT3 blocker: inactive

What do the screens show for `COc1ccc(CNc2ncnc3cc(Cl)ccc23)cc1OC`?
STAT3 act: inactive; TNF necrop inh: inactive; STAT1 inh-1: 40.6; L929 necroptosis: inactive; STAT3 blocker: inactive; STAT1 inh-2: 34.8; NFkB inh STAT1ct: inactive; STAT3 inh 2: inactive

Results for CCOC(=O)/C(=C/C=C1\Sc2cc(C)c(C)cc2N1CC)C(C)=O ?
STAT3 act: inactive; TNF necrop inh: inactive; STAT1 inh-1: 40.2; L929 necroptosis: inactive; STAT3 blocker: inactive; STAT1 inh-2: 39.9; NFkB inh STAT1ct: inactive; STAT3 inh 2: 26.9

What do the screens show for `Cn1c(=O)oc2cc(S(=O)(=O)N3CCCC(C(=O)Nc4ccccn4)C3)ccc21` (centres undefined)?
STAT3 act: inactive; TNF necrop inh: inactive; STAT1 inh-1: inactive; L929 necroptosis: inactive; STAT3 blocker: inactive

Results for CCOC(=O)N1CCN(C(=O)c2ccc(Cn3c(=S)[nH]c4cc(OCC)c(OCC)cc4c3=O)cc2)CC1 ?
STAT3 act: inactive; TNF necrop inh: inactive; STAT1 inh-1: 45.3; L929 necroptosis: inactive; STAT3 blocker: inactive; STAT1 inh-2: 61.0; NFkB inh STAT1ct: 29.5; STAT3 inh 2: inactive

How did O=C1C(C=Nc2ccccc2)=C(O)c2ccccc21 do in these assays?
STAT3 act: inactive; TNF necrop inh: inactive; STAT1 inh-1: inactive; L929 necroptosis: inactive; STAT3 blocker: inactive

Results for CCOC(=O)N1CCN(C(=O)c2ccc3c(=O)n(Cc4ccc(OC)cc4)c(=S)[nH]c3c2)CC1 ?
STAT3 act: inactive; TNF necrop inh: inactive; STAT1 inh-1: inactive; L929 necroptosis: inactive; STAT3 blocker: inactive

Results for Cc1ccc(-c2nnn(CC(=O)NCCc3ccc4c(c3)OCO4)n2)o1 ?
STAT3 act: inactive; TNF necrop inh: inactive; STAT1 inh-1: inactive; L929 necroptosis: inactive; STAT3 blocker: inactive

What do the screens show for `CC1=NN(c2ccccc2)C(=O)C1N=Nc1ccc(N)cc1` (centres undefined)?
STAT3 act: inactive; TNF necrop inh: inactive; STAT1 inh-1: inactive; L929 necroptosis: inactive; STAT3 blocker: inactive

Results for COc1ccc(N/N=C(\C#N)C(=N)SCc2ccccc2)cc1 ?
STAT3 act: inactive; TNF necrop inh: inactive; STAT1 inh-1: 36.8; L929 necroptosis: inactive; STAT3 blocker: inactive; STAT1 inh-2: inactive; NFkB inh STAT1ct: 58.7; STAT3 inh 2: inactive

How did COc1ccc(-n2c(-c3ccc(Br)cc3)c[n+]3c2CCCCC3)cc1 do in these assays?
STAT3 act: inactive; TNF necrop inh: inactive; STAT1 inh-1: 39.5; L929 necroptosis: inactive; STAT3 blocker: inactive; STAT1 inh-2: inactive; NFkB inh STAT1ct: inactive; STAT3 inh 2: inactive

Results for COc1ccccc1CNc1ncnc2cc(Cl)ccc12 ?
STAT3 act: inactive; TNF necrop inh: inactive; STAT1 inh-1: 41.9; L929 necroptosis: inactive; STAT3 blocker: inactive; STAT1 inh-2: 37.5; NFkB inh STAT1ct: inactive; STAT3 inh 2: inactive

Results for COc1ccc(CCNc2ncnc3cc(OC)c(OC)cc23)cc1OC ?
STAT3 act: inactive; TNF necrop inh: inactive; STAT1 inh-1: 35.4; L929 necroptosis: inactive; STAT3 blocker: inactive; STAT1 inh-2: 35.9; NFkB inh STAT1ct: inactive; STAT3 inh 2: inactive

What do the screens show for `Fc1ccc2[nH]c3c(N4CCN(C5CCCCC5)CC4)ncnc3c2c1`?
STAT3 act: inactive; TNF necrop inh: inactive; STAT1 inh-1: inactive; L929 necroptosis: inactive; STAT3 blocker: inactive

Results for CCOC(=O)c1ccc(CC(=O)c2ccc(O)cc2O)o1 ?
STAT3 act: inactive; TNF necrop inh: inactive; STAT1 inh-1: 51.3; L929 necroptosis: inactive; STAT3 blocker: inactive; STAT1 inh-2: 45.7; NFkB inh STAT1ct: 31.9; STAT3 inh 2: inactive

Screens (PubChem BioAssay)
